According to ChEMBL document CHEMBL5303300, “EUbOPEN Chemogenomics Library - Multiplex” (2023):
Where “and” joins values, the source holds several entries; their conditions need not be identical. Equal entries are not always repeated.

System: Fibroblast
Assay: Multiplex assay against human fibroblast
Format: toxicity, cell-based
Settings: number of replicates 2
Procedure, shortened: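 Cells were classed with CellPathfinder machine-learning gating, first as Hoechst high-intensity objects or normal cells, then (normal cells) as healthy, pyknosed or fragmented nuclei, and finally (pyknosed cells) as mitotic or apoptotic. Staining of live cells at seeding used Hoechst33342, BioTracker Green Microtubule Cytoskeleton Dye, MitoTracker Red and Annexin V Alexa Fluor 680, with imaging on a CQ1 microscope at 37°C and 5% CO2 after compound addition. Tubulin, mitochondrial-mass and membrane-permeability phenotypes are per cents of healthy-nucleus cells.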

[1] = 12 h, 1 µM, compound concentration 1 uM
[2] = 12 h, 10 µM, compound concentration 10 uM
[3] = 24 h, 1 µM, compound concentration 1 uM
[4] = 24 h, 10 µM, compound concentration 10 uM
[5] = 48 h, 1 µM, compound concentration 1 uM
[6] = 48 h, 10 µM, compound concentration 10 uM

CS(=O)(=O)c1ccc(C(=O)Nc2cccc(COc3ccc(Br)cc3CN3CC[C@H](O)C3)c2)cc1.O=CO
Population Fragmented Nuclei (%) [1]: 13% and 4%
Population Healthy Nuclei (%) [1]: 48% and 65%
Population Hoechst High Intensity Objects (%) [1]: 0%
Population Mitotic Cells (%) [1]: 52%
Population Normal (%) [1]: 100%
Population Pyknosed Nuclei (%) [1]: 37% and 30%
Total Cell Count [1]: 166 and 138
Population Fragmented Nuclei (%) [2]: 15% and 22%
Population Healthy Nuclei (%) [2]: 55% and 64%
Population Hoechst High Intensity Objects (%) [2]: 0%
Population Mitotic Cells (%) [2]: 51%
Population Normal (%) [2]: 100%
Population Pyknosed Nuclei (%) [2]: 30%
Total Cell Count [2]: 180 and 311
Population Fragmented Nuclei (%) [3]: 9% and 14%
Population Healthy Nuclei (%) [3]: 54% and 50%
Population Hoechst High Intensity Objects (%) [3]: 0%
Population Normal (%) [3]: 100% and 99%
Total Cell Count [3]: 142 and 175
Population Fragmented Nuclei (%) [4]: 18% and 28%
Population Healthy Nuclei (%) [4]: 57% and 60%
Population Hoechst High Intensity Objects (%) [4]: 0%
Population Mitotic Cells (%) [4]: 29% and 31%
Population Normal (%) [4]: 99%
Population Pyknosed Nuclei (%) [4]: 10%
Total Cell Count [4]: 214 and 336
Population Fragmented Nuclei (%) [5]: 14% and 21%
Population Healthy Nuclei (%) [5]: 55% and 59%
Population Hoechst High Intensity Objects (%) [5]: 0% and 1%
Population Mitotic Cells (%) [5]: 36% and 22%
Population Normal (%) [5]: 100% and 98%
Population Pyknosed Nuclei (%) [5]: 29% and 19%
Total Cell Count [5]: 147 and 164
Population Fragmented Nuclei (%) [6]: 28% and 31%
Population Healthy Nuclei (%) [6]: 62% and 61%
Population Hoechst High Intensity Objects (%) [6]: 0%
Population Mitotic Cells (%) [6]: 4% and 13%
Population Normal (%) [6]: 100% and 99%
Population Pyknosed Nuclei (%) [6]: 9%
Total Cell Count [6]: 253 and 402

CN1CCCN(C(=O)c2cccc(-c3ccc(/C=C4/C(=O)Nc5ccc(Cl)cc54)o3)c2)CC1
Population Apoptotic (%) [1]: 43% and 41%
Population Fragmented Nuclei (%) [1]: 4% and 3%
Population Healthy Nuclei (%) [1]: 79% and 72%
Population Hoechst High Intensity Objects (%) [1]: 0%
Population Membrane Permeable-Phenotype (%) [1]: 4% and 1%
Population Mitochondria Different-Phenotype (%) [1]: 2%
Population Mitotic Cells (%) [1]: 56% and 58%
Population Normal (%) [1]: 100%
Population Pyknosed Nuclei (%) [1]: 16% and 24%
Population Tubulin-Different-Phenotype (%) [1]: 20%
Total Cell Count [1]: 283 and 162
Population Apoptotic (%) [2]: 39% and 56%
Population Fragmented Nuclei (%) [2]: 3% and 1%
Population Healthy Nuclei (%) [2]: 8% and 3%
Population Hoechst High Intensity Objects (%) [2]: 0%
Population Mitochondria Different-Phenotype (%) [2]: 7% and 0%
Population Mitotic Cells (%) [2]: 60% and 44%
Population Normal (%) [2]: 99% and 100%
Population Pyknosed Nuclei (%) [2]: 88% and 95%
Population Tubulin-Different-Phenotype (%) [2]: 61% and 100%
Total Cell Count [2]: 156 and 131
Population Apoptotic (%) [3]: 48% and 54%
Population Fragmented Nuclei (%) [3]: 4%
Population Healthy Nuclei (%) [3]: 83% and 75%
Population Hoechst High Intensity Objects (%) [3]: 0%
Population Membrane Permeable-Phenotype (%) [3]: 5% and 3%
Population Mitochondria Different-Phenotype (%) [3]: 3% and 8%
Population Mitotic Cells (%) [3]: 51% and 45%
Population Normal (%) [3]: 100%
Population Pyknosed Nuclei (%) [3]: 12% and 20%
Population Tubulin-Different-Phenotype (%) [3]: 25%
Total Cell Count [3]: 271 and 164
Population Apoptotic (%) [4]: 75% and 57%
Population Fragmented Nuclei (%) [4]: 4% and 7%
Population Healthy Nuclei (%) [4]: 17% and 13%
Population Hoechst High Intensity Objects (%) [4]: 0%
Population Membrane Permeable-Phenotype (%) [4]: 65% and 52%
Population Mitochondria Different-Phenotype (%) [4]: 4% and 0%
Population Mitotic Cells (%) [4]: 24% and 42%
Population Normal (%) [4]: 100%
Population Pyknosed Nuclei (%) [4]: 78%
Population Tubulin-Different-Phenotype (%) [4]: 34% and 30%
Total Cell Count [4]: 135 and 165
Population Apoptotic (%) [5]: 62% and 80%
Population Fragmented Nuclei (%) [5]: 8% and 7%
Population Healthy Nuclei (%) [5]: 81% and 78%
Population Hoechst High Intensity Objects (%) [5]: 0%
Population Membrane Permeable-Phenotype (%) [5]: 4% and 8%
Population Mitochondria Different-Phenotype (%) [5]: 1%
Population Mitotic Cells (%) [5]: 37% and 19%
Population Normal (%) [5]: 100% and 99%
Population Pyknosed Nuclei (%) [5]: 10% and 13%
Population Tubulin-Different-Phenotype (%) [5]: 20% and 17%
Total Cell Count [5]: 269 and 155
Population Apoptotic (%) [6]: 88% and 71%
Population Fragmented Nuclei (%) [6]: 20% and 37%
Population Healthy Nuclei (%) [6]: 26% and 18%
Population Hoechst High Intensity Objects (%) [6]: 0%
Population Membrane Permeable-Phenotype (%) [6]: 50% and 30%
Population Mitochondria Different-Phenotype (%) [6]: 0%
Population Mitotic Cells (%) [6]: 11% and 28%
Population Normal (%) [6]: 100%
Population Pyknosed Nuclei (%) [6]: 52% and 43%
Population Tubulin-Different-Phenotype (%) [6]: 46% and 27%
Total Cell Count [6]: 120 and 174

CC1=C(C)C(=O)C(C(C)(C)CC(=O)N(CCCCSC[C@H]2O[C@@H](n3cnc4c(N)ncnc43)[C@H](O)[C@@H]2O)Cc2cccc(-c3ccc(Cl)cc3)c2)=C(C)C1=O
Population Apoptotic (%) [1]: 43% and 35%
Population Fragmented Nuclei (%) [1]: 13% and 7%
Population Healthy Nuclei (%) [1]: 72% and 77%
Population Hoechst High Intensity Objects (%) [1]: 0%
Population Membrane Permeable-Phenotype (%) [1]: 1% and 6%
Population Mitochondria Different-Phenotype (%) [1]: 0% and 1%
Population Mitotic Cells (%) [1]: 56% and 64%
Population Normal (%) [1]: 100%
Population Pyknosed Nuclei (%) [1]: 14%
Population Tubulin-Different-Phenotype (%) [1]: 34% and 18%
Total Cell Count [1]: 228 and 306
Population Apoptotic (%) [2]: 36% and 30%
Population Fragmented Nuclei (%) [2]: 11% and 17%
Population Healthy Nuclei (%) [2]: 76% and 62%
Population Hoechst High Intensity Objects (%) [2]: 0% and 1%
Population Membrane Permeable-Phenotype (%) [2]: 18% and 15%
Population Mitochondria Different-Phenotype (%) [2]: 4% and 3%
Population Mitotic Cells (%) [2]: 63% and 69%
Population Normal (%) [2]: 100% and 99%
Population Pyknosed Nuclei (%) [2]: 11% and 19%
Population Tubulin-Different-Phenotype (%) [2]: 73% and 74%
Total Cell Count [2]: 186 and 201
Population Apoptotic (%) [3]: 57% and 51%
Population Fragmented Nuclei (%) [3]: 8% and 9%
Population Healthy Nuclei (%) [3]: 85% and 79%
Population Hoechst High Intensity Objects (%) [3]: 0%
Population Membrane Permeable-Phenotype (%) [3]: 5% and 2%
Population Mitochondria Different-Phenotype (%) [3]: 2% and 1%
Population Mitotic Cells (%) [3]: 42% and 48%
Population Normal (%) [3]: 99% and 100%
Population Pyknosed Nuclei (%) [3]: 5% and 11%
Population Tubulin-Different-Phenotype (%) [3]: 24% and 12%
Total Cell Count [3]: 235 and 305
Population Apoptotic (%) [4]: 46% and 45%
Population Fragmented Nuclei (%) [4]: 13% and 14%
Population Healthy Nuclei (%) [4]: 78% and 68%
Population Hoechst High Intensity Objects (%) [4]: 0%
Population Membrane Permeable-Phenotype (%) [4]: 4% and 8%
Population Mitochondria Different-Phenotype (%) [4]: 13% and 17%
Population Mitotic Cells (%) [4]: 53% and 54%
Population Normal (%) [4]: 100% and 99%
Population Pyknosed Nuclei (%) [4]: 8% and 17%
Population Tubulin-Different-Phenotype (%) [4]: 78% and 83%
Total Cell Count [4]: 182 and 183
Population Apoptotic (%) [5]: 50%
Population Fragmented Nuclei (%) [5]: 12% and 13%
Population Healthy Nuclei (%) [5]: 83% and 81%
Population Hoechst High Intensity Objects (%) [5]: 0%
Population Membrane Permeable-Phenotype (%) [5]: 3% and 1%
Population Mitochondria Different-Phenotype (%) [5]: 0%
Population Mitotic Cells (%) [5]: 50%
Population Normal (%) [5]: 99%
Population Pyknosed Nuclei (%) [5]: 3% and 5%
Population Tubulin-Different-Phenotype (%) [5]: 13% and 5%
Total Cell Count [5]: 257 and 316
Population Apoptotic (%) [6]: 71% and 65%
Population Fragmented Nuclei (%) [6]: 18% and 20%
Population Healthy Nuclei (%) [6]: 74% and 69%
Population Hoechst High Intensity Objects (%) [6]: 0%
Population Membrane Permeable-Phenotype (%) [6]: 0% and 5%
Population Mitochondria Different-Phenotype (%) [6]: 6% and 13%
Population Mitotic Cells (%) [6]: 28% and 35%
Population Normal (%) [6]: 100%
Population Pyknosed Nuclei (%) [6]: 7% and 10%
Population Tubulin-Different-Phenotype (%) [6]: 76% and 69%
Total Cell Count [6]: 197
